Bioassay records (PubChem BioAssay)
Scp-1 inhibitor – Scp-1 phosphatase inhibitors, primary screen, biochemical, colorimetric, uHTS; hit rate 0.88% among 340,000; Recombinant Scp1, phosphopeptide, malachite green phosphate absorbance; inhibition, % at 20 µM;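 active = inhibition above about 50% at 20 µM, limit read from the data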;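 also: plate controls were DMSO wells with enzyme for no effect and wells lacking enzyme for full effect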
Target sequence (Q9GZU7 76-261 limits assumed): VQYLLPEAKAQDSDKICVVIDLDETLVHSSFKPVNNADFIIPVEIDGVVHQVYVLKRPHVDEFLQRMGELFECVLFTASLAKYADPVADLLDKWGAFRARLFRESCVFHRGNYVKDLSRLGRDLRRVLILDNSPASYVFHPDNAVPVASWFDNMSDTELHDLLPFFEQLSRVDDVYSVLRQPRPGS
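Test system: SCP-1 phosphatase catalytic domain, residues 76-261 | Compound dosing: One concentration, 20 µM, with 1.0% DMSO | Schedule: 45 min room-temperature reaction, 5 min colour, 30 min stabiliser | Detection: Absorbance at 630 nm | Read-out basis: % inhibition of SCP-1 phosphate liberation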
GRK2 aptamer HTS – compounds blocking aptamer binding on GRK2 – biochemical, human GRK2, bead flow cytometry, HTS, primary screen; FAM-aptamer displacement from GRK2; inhibition of aptamer binding, % at 10 µM; hit rate 0.59% among 330,000;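 active = inhibition of aptamer binding above 40%, roughly 3 SD of noise, on plates passing a quality check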;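 also: median bead fluorescence of bound FAM aptamer so fluorescent compounds give negative values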
SUMO1 PPI mod – modulators of SUMO1 protein-protein interactions, primary screen, biochemical, uHTS; Small ubiquitin-related modifier 1 (Homo sapiens), P63165; SUMO1 binding to a labelled peptide, TR-FRET, 1 h; inhibition, % at 20 µM; hit rate 0.33% among 360,000; AID 602429, 2012; in the data active = inhibition above about 37%
LMPTP block – LMPTP phosphatase inhibitors, primary screen, biochemical, fluorescence intensity, uHTS; inhibition, % at 20 µM; hit rate 0.22% among 360,000; recombinant LMPTP-A, OMFP fluorogenic substrate;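 active = compounds that cut the enzyme signal by at least half of the control window in the single-dose screen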;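 also: plate controls were DMSO wells with enzyme plus substrate for no effect and substrate without enzyme for full effect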
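Test system – LMPTP-A phosphatase enzyme · Quantity – 0.625 nM LMPTP-A final · Reagent – OMFP substrate, 400 µM final · Dosing – one test concentration per compound, 20 µM, with 3% DMSO overall · Timing – 50 min enzyme reaction at room temperature, protected from light · Detection – fluorescence intensity · Controls – substrate-only low control, DMSO enzyme-plus-substrate high control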
DNMT1 block – human DNMT1 methyltransferase inhibitors, primary screen, biochemical, molecular beacon, fluorescence, HinP1I cleavage, uHTS; inhibition (reported as % activation of signal), % at 10 µM; hit rate 0.83% among 360,000; DNA (cytosine-5)-methyltransferase 1 (Homo sapiens), P26358; in the data active = inhibition above about 50%
STEP inh – STEP phosphatase inhibitors, primary screen, biochemical, fluorescence intensity, uHTS; recombinant STEP, OMFP fluorogenic substrate; inhibition, % at 20 µM; hit rate 0.25% among 360,000; AID 588621, 2011;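 active = inhibition at 20 µM, scaled per plate between control wells, above about 37%, limit read from the data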;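 also: 0% = DMSO with enzyme and substrate and 100% = substrate only without enzyme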
Target sequence (P54829 whole entry, looked up): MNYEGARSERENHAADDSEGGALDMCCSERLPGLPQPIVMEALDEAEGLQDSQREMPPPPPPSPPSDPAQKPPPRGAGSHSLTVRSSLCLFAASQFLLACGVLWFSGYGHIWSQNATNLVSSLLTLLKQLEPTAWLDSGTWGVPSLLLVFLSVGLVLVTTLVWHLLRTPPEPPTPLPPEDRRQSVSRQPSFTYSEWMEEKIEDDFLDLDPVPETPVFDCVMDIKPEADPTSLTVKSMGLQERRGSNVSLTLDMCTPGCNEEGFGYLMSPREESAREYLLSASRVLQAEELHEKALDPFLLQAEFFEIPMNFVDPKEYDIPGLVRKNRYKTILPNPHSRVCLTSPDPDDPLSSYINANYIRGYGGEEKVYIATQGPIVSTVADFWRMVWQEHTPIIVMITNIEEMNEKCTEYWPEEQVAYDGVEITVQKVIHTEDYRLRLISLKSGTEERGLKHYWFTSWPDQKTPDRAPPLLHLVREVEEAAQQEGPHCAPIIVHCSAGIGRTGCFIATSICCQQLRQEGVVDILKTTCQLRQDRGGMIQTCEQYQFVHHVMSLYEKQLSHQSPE
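Test system: STEP tyrosine phosphatase / Reagent: OMFP at 25 µM / Doses: 20 µM, 1% DMSO / Read-out: percent inhibition scaled to no-enzyme and uninhibited-enzyme controls, plate-pattern corrected / Detection: FITC-channel fluorescence of OMFP product / Medium: Bis-Tris buffer pH 6.0, 2.5 mM DTT, 0.005% Tween 20 / Schedule: 20 min at room temperature, dark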
GRK2 inh confirm – GRK2 aptamer-displacing inhibitors, retest, confirmation, biochemical, cherry pick 1, bead flow cytometry; shares compounds with GRK2 aptamer HTS; bead-bound GRK2, FAM-aptamer displacement; aptamer displacement, % at 10 µM; hit rate 4% among 2,000;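 active = aptamer displacement above 40%, near three times the noise of non-fluorescent compounds, on plates passing quality checks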;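 also: negative values mostly reflect intrinsic compound fluorescence rather than true enhancement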
Aptamer quench SP – aptamer fluorescence quenching in GRK2 counter-screen; shares compounds with GRK2 aptamer HTS; Carboxyfluorescein RNA aptamer on beads, flow cytometry quenching; stronger effect = lower value; fluorescence response (% of DMSO), % at 10 µM; 2,000 tested, under 10 active; AID 504580;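 active = compounds that quench the bead-bound fluorescent RNA probe, cutting fluorescence to under half of the solvent control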;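 also: counterscreen run without GRK2 so only probe quenching by compound is measured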
GRK2 CP2 – GRK2 aptamer-displacing inhibitors, hit retest, confirmation, biochemical, cherry pick 2, bead flow cytometry | inhibition of aptamer binding, % at 10 µM | shares compounds with GRK2 aptamer HTS | AID 504782, 2011 | 360 tested, under 10 active | bead-bound GRK2, FAM-aptamer displacement;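 active = inhibition of aptamer binding above 40%, about triple the noise seen with nonglowing compounds, on plates passing quality control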;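 also: negative values mostly come from compounds that fluoresce themselves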
FAM quench CP2 – aptamer fluorescence quenching in GRK2 counter-screen. shares compounds with GRK2 aptamer HTS. carboxyfluorescein RNA aptamer beads, flow cytometry quenching; stronger effect = lower value. fluorescence response vs DMSO, % at 10 µM. 360 tested, under 10 active. AID 588494;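 active = response vs DMSO under 50%, meaning signal dropped by over half, treated as fluorescence quencher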;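 also: labelled aptamer on streptavidin beads without GRK2 as a quench counter-screen; 100% = bead fluorescence of DMSO wells and lower means quenching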
An asterisk follows results filed as active; · = no result shown. An excerpt weighted towards active compounds, which were near 2.1% of everything screened.

SMILES | Scp-1 inhibitor | GRK2 aptamer HTS | SUMO1 PPI mod | LMPTP block | DNMT1 block | STEP inh | GRK2 inh confirm | Aptamer quench SP | others
O=C1C=C(O)c2cccc3cccc1c23 | -10 | 100* | -22 | 9 | 1 | 0 | 2 | 98
CC(C)N1CCCC(C)(C(=O)Nc2nc3ccccc3[nH]2)C1 (centres undefined) | · | · | -2 | 0 | 4 | 2 | · | ·
CCOC(=O)[C@]12CCC=C1N(Cc1ccc(Cl)cc1Cl)C(=O)[C@H](CC(=O)NCc1ccc(C)o1)C2 | · | · | 3 | 0 | · | · | · | ·
CCN1CCN(C(=O)c2ccc(CS(=O)(=O)Cc3ccccc3Cl)o2)CC1 | · | · | 0 | -2 | 0 | -3 | · | ·
O=C(O)c1ccc(-c2cccc([N+](=O)[O-])c2)o1 | -9 | 3 | -18 | -3 | 0 | -3 | · | ·
Cc1cc(C)n(-c2nc3ccccc3nc2Nc2ccc3c(c2)OCO3)n1 | -12 | 3 | 5 | 3 | -10 | 0 | · | ·
O=C(Nc1ccccc1)c1ccc(CN2CCc3ccccc3C2)cc1 | -2 | 100* | 0 | 1 | -2 | -2 | · | · | GRK2 CP2=-14;FAM quench CP2=98
N#CCc1ccc(NS(=O)(=O)c2ccc(C3CCCCC3)cc2)cc1 | -13 | 78* | 0 | 4 | -7 | 2 | 1 | 97
Cc1c(Cl)cccc1NS(=O)(=O)c1ccc2c(c1)C1C=CCC1C(c1ccc(C(=O)O)cc1)N2 (centres undefined) | 26 | 52* | 50* | 26 | 87* | 2 | 4 | 93
COc1ccc(CCNC(=O)Nc2nc(C(N)COCc3ccccc3)cs2)cc1OC (centres undefined) | · | · | -7 | -1 | 1 | -2 | · | ·
COc1ccc(OC(=O)c2cnn(-c3ccccc3)c2C)cc1 | -10 | 44* | -6 | 3 | -2 | -1 | 1 | 99
COc1cc(C)c(NC(=O)COc2cccc3c2OC(C)(C)C3)cc1OC | -3 | 41* | 6 | -1 | 5 | -1 | · | · | GRK2 CP2=21;FAM quench CP2=99
CC(C)(C)c1ccc(C(=O)NN2C(=O)CSC2=S)cc1 | -16 | 55* | 1 | -2 | -1 | 0 | -4 | 98
C=CCOc1ccc(C(=O)CC)cc1OC | -1 | 93* | 0 | -1 | -2 | -2 | 4 | 100
CCC(C)Nc1nc2c(c(=O)[nH]c(=O)n2C)n1CCC(C)C (centres undefined) | 0 | 52* | -1 | 1 | -2 | 2 | 0 | 101
CC(=O)NCCNc1nc2c(-c3cccc(C)c3)nnn2c2ccccc12 | -8 | 65* | 2 | 1 | 0 | -1 | 15 | 105
Cc1ccc(/C=N/NC(=O)c2c[nH]c3ccccc23)s1 | 13 | 0 | -10 | 2 | 0 | 2 | · | ·
COc1cccc(NS(=O)(=O)c2c(C)n(C)c(=O)n(C)c2=O)c1 | -1 | 84* | 12 | -2 | 2 | -3 | 17 | 97
CCOc1ccccc1NC(=O)CCS(=O)(=O)c1ccc(OC)cc1 | -4 | 0 | 1 | -1 | -2 | -4 | · | · | GRK2 CP2=-33;FAM quench CP2=103
C[C@H](CO)N1C[C@H](C)[C@@H](CN(C)S(=O)(=O)c2ccc(-n3cccn3)cc2)OCc2cn(nn2)CCCC1=O | · | · | -3 | -2 | 5 | -4 | · | ·
O=S1(=O)CC(N2CCCC2)CN1Cc1cn(Cc2ccccc2)nn1 (centres undefined) | · | · | 2 | 0 | · | · | · | ·
OC(CNC1CCCCCC1)COc1cccc2ccccc12 (centres undefined) | 4 | 52* | 1 | 0 | -4 | 0 | -5 | 95
CCCCCn1c(CN2CCCCC2CC)nc2c1c(=O)n(C)c(=O)n2C (centres undefined) | -17 | 0 | 3 | -1 | 3 | -5 | 0 | 101
COc1cccc(N=Cc2nc(-c3ccccc3)oc2OC(C)=O)c1 | -14 | 0 | -1 | -1 | -7 | 2 | · | ·
Cc1nnc(SCC(=O)Nc2ccc(S(N)(=O)=O)cc2)n(N)c1=O | 5 | 30 | 2 | -3 | 0 | 6 | -6 | 100
SMILES | Scp-1 inhibitor | GRK2 aptamer HTS | SUMO1 PPI mod | LMPTP block | DNMT1 block | STEP inh | GRK2 inh confirm | Aptamer quench SP | others
CCOc1ccc(NC2=CC(=O)CCC2)cc1 | -6 | 0 | 1 | -2 | 2 | -3 | · | ·
COc1ccc(-n2c3nc4ccccc4nc3c3c(=N)oc(C)nc32)cc1 | -8 | 86* | 7 | 1 | -9 | 0 | · | · | GRK2 CP2=-1;FAM quench CP2=100
Cn1c(N)c(C(=O)COC(=O)C2Cc3ccccc3CN2S(C)(=O)=O)c(=O)n(C)c1=O (centres undefined) | · | · | 13 | 3 | -2 | -1 | · | ·
O=C(Cn1c(COc2ccccc2)nc2ccccc21)Nc1cccc(Cl)c1 | 0 | 100* | 0 | -1 | -2 | -3 | · | · | GRK2 CP2=15;FAM quench CP2=99
Cc1ccc(-c2ccc(CN3C(CC(C)C)C(=O)N(Cc4cn(CC5CCCCC5)nn4)CCS3(=O)=O)cc2)cc1 (centres undefined) | · | · | 5 | 3 | -5 | 2 | · | ·
COc1ccc(NC(=O)c2cc(-c3cc(F)ccc3OCC3CCCO3)n[nH]2)c(C)c1 (centres undefined) | · | · | 7 | 2 | -2 | 1 | · | ·
Cc1ccc(N(CC(O)Cn2c3ccccc3c3ccccc32)S(C)(=O)=O)cc1 (centres undefined) | -10 | 54* | -1 | 4 | -1 | -4 | -1 | 102
CC(C)N(CCn1c(SCC(=O)Nc2cccnc2Cl)nc2ccccc2c1=O)C(C)C | -5 | 42* | -1 | -1 | -2 | 1 | · | · | GRK2 CP2=-9;FAM quench CP2=99
